This note sets out measurements from ChEMBL document CHEMBL1938298, “Synthesis and characterization of [¹²⁵I]2-iodo N-[(S)-{(S)-1-methylpiperidin-2-yl}(phenyl)methyl]3-trifluoromethyl-benzamide as novel imaging probe for glycine transporter 1” (Bioorg Med Chem, 2011).

Data set [1] has as its system Mus musculus. The data set is described as follows: In vivo binding affinity to GlyT1 in ddY mouse brain striatum at 33.3 kBq, iv after 60 mins in presence of N-Me-SSR504734 2 mg/kg, iv administered 15 mins prior to compound administration relative to control. It is filed as functional, organism-based. More on the design: dose 2 mg/kg. To be noted: tested as the 125I-labelled form.

Data set [2] deals with Mus musculus. The data set is described as follows: In vivo binding affinity to GlyT1 in ddY mouse brain midbrain at 33.3 kBq, iv after 30 mins in presence of SSR504734 2 mg/kg, iv administered 15 mins prior to compound administration relative to control. The format is functional, organism-based. Further details: dose 2 mg/kg. To be noted: tested as the 125I-labelled form.

Data set [3] has as its system Mus musculus. Kind of data set: In vivo binding affinity to GlyT1 in ddY mouse brain midbrain at 200 kBq, iv after 60 mins by autoradiography relative to control. It is filed as functional, organism-based. To be noted: tested as the 125I-labelled form.
For data set [4], the system named is Mus musculus. Kind of data set: In vivo binding affinity to GlyT1 in ddY mouse brain medullary region at 200 kBq, iv after 60 mins by autoradiography relative to control. The format is functional, organism-based. To be noted: Medulla of organ, tested as the 125I-labelled form. An outline of the steps:
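Male ddY mice were injected iv with [125I]5 (200 kBq) and killed 60 min post-injection. For blocking, unlabeled blocker (2 mg/kg) was given iv 15 min before the tracer. Frozen brain sagittal sections (20 μm) were exposed to an imaging plate for 7 days. Regional radioactivity was read as PSL/mm² (n = 5) and compared with control by Kruskal–Wallis with Dunn's post-test.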

The target in data set [5] is T1, Sodium- and chloride-dependent glycine transporter 1 (Rattus norvegicus) (UniProt P28572).
T1 sequence (whole entry): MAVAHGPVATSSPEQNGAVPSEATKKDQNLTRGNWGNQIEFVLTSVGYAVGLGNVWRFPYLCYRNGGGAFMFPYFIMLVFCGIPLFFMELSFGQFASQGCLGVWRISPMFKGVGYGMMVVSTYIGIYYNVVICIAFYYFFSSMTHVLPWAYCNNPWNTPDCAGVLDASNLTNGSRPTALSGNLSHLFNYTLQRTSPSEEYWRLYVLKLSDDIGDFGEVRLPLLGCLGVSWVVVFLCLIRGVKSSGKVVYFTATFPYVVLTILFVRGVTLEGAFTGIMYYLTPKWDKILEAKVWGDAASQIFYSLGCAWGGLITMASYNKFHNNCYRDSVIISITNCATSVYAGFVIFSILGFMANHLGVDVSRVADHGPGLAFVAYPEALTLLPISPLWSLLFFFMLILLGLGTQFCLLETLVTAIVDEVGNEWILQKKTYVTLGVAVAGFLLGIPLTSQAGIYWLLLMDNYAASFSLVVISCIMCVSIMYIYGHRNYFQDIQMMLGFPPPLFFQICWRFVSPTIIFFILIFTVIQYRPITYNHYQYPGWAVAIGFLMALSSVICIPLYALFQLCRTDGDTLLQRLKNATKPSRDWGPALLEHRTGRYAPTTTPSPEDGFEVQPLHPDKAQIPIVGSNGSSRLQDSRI
The data set is described as follows: Binding affinity to GlyT1 in rat brain medullary region at 0.03 to 0.04 nM preincubated for 20 mins in binding buffer before compound addition measured after 30 mins by autoradiography in presence of 1 mM GlyT1 substrate glycine relative to control. It is filed as tissue-based. The note with it: tested as the 125I-labelled form. The procedure, abridged: (§1)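 Rat brain sagittal sections (20 µm) preincubated 20 min at 25 °C in Tris-HCl buffer pH 7.5 (NaCl, KCl, MgCl2, CaCl2), then 30 min at 25 °C with [125I] tracer (100 kBq, 0.03–0.04 nM) plus competitor (10 µM; glycine 1 or 10 mM). Cold washes, imaging plate 3 days, ROI PSL minus background per mm². % control from ≥triplicate slices, three rats.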

For data set [6], the target named is T1, Sodium- and chloride-dependent glycine transporter 1 (Rattus norvegicus). Kind of data set: Binding affinity to GlyT1 in rat brain cerebellum at 0.03 to 0.04 nM preincubated for 20 mins in binding buffer before compound addition measured after 30 mins by autoradiography in presence of 0.01 mM GlyT1 inhibitor SSR504734 relative to control. To be noted: tested as the 125I-labelled form. The format is tissue-based. An outline of the steps:
as §1

Data set [7] shares this target. Kind of data set: Binding affinity to GlyT1 in rat brain corpus callosum at 0.03 to 0.04 nM preincubated for 20 mins in binding buffer before compound addition measured after 30 mins by autoradiography relative to control. It is filed as tissue-based. To be noted: tested as the 125I-labelled form. An outline of the steps:
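Rat brain sagittal sections (20 µm), 20 min preincubation at 25 °C in Tris-HCl pH 7.5 binding buffer, then [125I] tracer (100 kBq, 0.03–0.04 nM) for 30 min at 25 °C. Nonspecific binding taken with 10 µM unlabeled ligand. Imaging-plate read-out as (PSL−BG)/mm². Mean ± SD, n = 4–5 from at least three rats; Mann–Whitney U-test.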

For data set [8] the target is unchanged. Kind of data set: Binding affinity to GlyT1 in rat brain midbrain at 0.03 to 0.04 nM preincubated for 20 mins in binding buffer before compound addition measured after 30 mins by autoradiography in presence of 0.01 mM GlyT1 inhibitor ALX5407 relative to control. To be noted: tested as the 125I-labelled form. It is filed as tissue-based. An outline of the steps:
as §1

For data set [9] the target is unchanged. Kind of data set: Binding affinity to GlyT1 in rat brain medullary region at 0.03 to 0.04 nM preincubated for 20 mins in binding buffer before compound addition measured after 30 mins by autoradiography in presence of 0.01 mM GlyT1 inhibitor SSR504734 relative to control. It is filed as tissue-based. The note with it: tested as the 125I-labelled form. An outline of the steps:
as §1

For data set [10] the target is unchanged. Kind of data set: Binding affinity to GlyT1 in rat brain cerebral cortex at 0.03 to 0.04 nM preincubated for 20 mins in binding buffer before compound addition measured after 30 mins by autoradiography in presence of 0.01 mM GlyT1 inhibitor SSR504734 relative to control. It is filed as tissue-based. To be noted: tested as the 125I-labelled form. An outline of the steps:
as §1

Another data set deals with Kidney. The data set is described as follows: Drug uptake in ddY mouse kidney at 11.1 kBq, iv after 15 min by gamma counting. The format is ADME, organism-based. The note with it: in vivo. An outline of the steps:
(§2)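 Male ddY mice (6 weeks, 30–35 g) were given about 11.1 kBq of [125I]tracer in 0.1 mL i.v. via the tail vein. At each time point the animals were killed and organs dissected, weighed and gamma-counted. Uptake is expressed as % injected dose per gram of tissue, mean ± SD, n = 5–6.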

The next data set concerns Intestine. The data set is described as follows: Drug uptake in ddY mouse intestine at 11.1 kBq, iv after 180 min by gamma counting. It is filed as ADME, organism-based. To be noted: in vivo, 3 h. An outline of the steps: (§3)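 Male ddY mice (6 weeks, 30–35 g) received about 11.1 kBq [125I]tracer in 0.1 mL i.v. via tail vein. Killed at set times, organs dissected and weighed, radioactivity gamma counted. Reported as % injected dose/g tissue, mean ± SD, n = 5–6.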

The test system of data set [11] is Mus musculus. The data set is described as follows: In vivo binding affinity to GlyT1 in ddY mouse brain medullary region at 33.3 kBq, iv after 30 mins in presence of N-Me-SSR504734 2 mg/kg, iv administered 15 mins prior to compound administration relative to control. The format is functional, Medulla of organ. The procedure, abridged: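 Male ddY mice (6 W, 30–35 g) were given [125I]5 (ca. 33.3 kBq, 0.1 mL) iv via tail vein. Blocker (2 mg/kg in 30% DMSO/saline) was given iv 15 min before the tracer. Mice were killed 30 or 60 min after injection and the brain regions were dissected and weighed. Gamma counting gave % dose/g, compared with control; n = 5–6.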

Data set [12] concerns Pancreas. The data set is described as follows: Drug uptake in ddY mouse pancreas at 11.1 kBq, iv after 15 min by gamma counting. The format is ADME, organism-based. To be noted: in vivo. The procedure, abridged:
as §2

Data set [13] has as its system Pancreas. Kind of data set: Drug uptake in ddY mouse pancreas at 11.1 kBq, iv after 60 min by gamma counting. The format is ADME, organism-based. To be noted: in vivo, 1 h. An outline of the steps: as §2
The subject of the next data set is Brain. The data set is described as follows: Drug uptake in ddY mouse brain at 11.1 kBq, iv after 30 min by gamma counting. The format is ADME, organism-based. To be noted: in vivo, 0.5 h. An outline of the steps: as §3

Calls of active or inactive are those of the source. The rule behind the calls is not given here.

As to `CN1CCCC[C@H]1[C@@H](NC(=O)c1cccc(C(F)(F)F)c1I)c1ccccc1`, the outcome (with Mus musculus [1]; in the data set with Mus musculus [3]; in the data set with Mus musculus [4]; in data set [7]) was Active. Also, in the data set on Mus musculus [2], the outcome was inactive. For the same compound, the Activity is 104% in data set [5]; 27.7% in data set [6]; 36.2% in data set [8]; 31.7% in data set [9]; 29.3% in [10].

As to `CN1CCCC[C@H]1[C@@H](NC(=O)c1cccc(C(F)(F)F)c1[125I])c1ccccc1`, the Drug uptake is listed as 8.86 % ID/g in the data set on Kidney; 17.13 % ID/g in the data set with Intestine; 7.93 % ID/g with Pancreas [12]; 9.51 % ID/g with Pancreas [13]; 2.17 % ID/g with Brain. In addition, in the data set on Mus musculus [11], the Activity was 59%.
